Published values pooled from the literature.
Protocols differ between the studies behind these lines.
CDK17: Cyclin-dependent kinase 17 (CDK17, Homo sapiens, UniProt Q00537)

With `O=C(Nc1cnn(-c2csc(C(=O)NC3COC3)c2)c1)Nc1c(F)cccc1Cl` the remaining activity was 96% (Cyclin-dependent kinase 17, with cyclin Y (CDK17, Homo sapiens, UniProt Q00537); enzyme activity, inhibitor; 5 µM).
With `C[C@@H]1CCN(c2nccc(-c3cnn4ncccc34)n2)C1` the remaining binding was 100% (CDK17; binding; 1 µM).
With `Cn1c2c(Cl)c(Cl)ccc2c2cc[nH]c(=O)c21` the ΔTm was -0.4 °C (CDK17; thermal stability, DSF; 10 µM).
For `c1ccc(CNc2nc(N3CCOc4ccccc43)nc3c2CCCC3)cc1`, the inhibition was -12.4% (CDK17; target engagement in cells, inhibitor, chemoproteomics; 20 mM).
`C[C@@H](c1cccc(C#N)c1)n1cc(Cl)cc(C(N)=O)c1=N` has a remaining binding of 84% (CDK17; cell-free assay, competition with immobilised ligand; 1 µM).
`Cn1c2c(c3ccc(Cl)c(Cl)c31)C(C#N)C(C)(C)NC2=O` (stereo not drawn) gave a ΔTm of 1.1 °C (CDK17; thermal stability, DSF; 10 µM).
For `COc1ccc2cc(OCC3(C(=O)O)CN(C(=O)c4ccc(F)cc4)C3)ccc2c1`, the remaining binding was 100% (CDK17; cell-free assay, competition with immobilised ligand; 1 µM).
`CCN1CCC2(CC1)NC(=O)c1c(c3ccc(Cl)c(Cl)c3n1C)C2C#N` (racemic) has a ΔTm of 0 °C (CDK17; thermal stability, DSF; 10 µM).
`CCCOc1ccc([C@H]2[C@H](C(=O)O)[C@@H](c3ccc4c(c3)OCO4)CN2CC(=O)Nc2c(CC)cccc2CC)cc1` gave a remaining binding of 91% (CDK17; cell-free assay, competition with immobilised ligand; 1 µM).
For `Cn1c2c(Cl)c(Cl)ccc2c2cc(N)[nH]c(=O)c21`, the ΔTm was 0.6 °C (CDK17; thermal stability, DSF; 10 µM).
With `O=C(N[C@H]1CCCCC/C=C\C2C[C@@]2(C(=O)O)NC(=O)[C@@H]2C[C@@H](Oc3ccncc3)CN2C1=O)OC1CCCC1` (stereo partly drawn) the remaining binding was 89% (CDK17; binding, competition with immobilised ligand; 1 µM).
For `COc1cccc2c(NCc3ccccc3)nc(-n3c(N)nc4ccccc43)nc12`, the inhibition was -40.2% (CDK17; target engagement in cells, inhibitor, chemoproteomics; 20 mM).
